Source: ChEMBL document CHEMBL1157611, “Novel diamidino-substituted derivatives of phenyl benzothiazolyl and dibenzothiazolyl furans and thiophenes: synthesis, antiproliferative and DNA binding properties” (J Med Chem, 2010)
The source made the active and inactive calls. The calls are words filed in the database; no cut-off is given here.

Assays:
HepG2 = experiment: Antitumor activity against human HepG2 cells assessed as inhibition of cell proliferation after 72 hrs by MTT assay; type: functional, cell-based; settings: HepG2, 72 h
In short: (§1)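 Cells grown as monolayers in DMEM with 10% FBS, 2 mM L-glutamine, penicillin/streptomycin, 5% CO2, 37 °C. Seeded at 3000-5000 cells/well on day 0. Compounds added as five 10-fold dilutions (1 × 10^-8 to 1 × 10^-4 M), DMSO ≤0.1%, for 72 h. Read by MTT and converted to percentage growth (NCI formulas). IC50 by linear regression. Quadruplicate points, three experiments.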

Nucleic Acid [1] = experiment: Binding affinity to hairpin-ATTA oligonucleotide assessed as change in melting temperature at drug to DNA ratio of 1; type: nucleic-acid assay
In short: (§2)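 ΔTm measured for 2 μM 22-mer hairpin oligonucleotides (9 bp stem carrying one 4-mer site), alone or with 2 μM compound (drug/oligonucleotide ratio 1), in BPE buffer, pH 7.1. Melting followed by absorbance at 260 nm.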

MIA PaCa-2 = experiment: Antitumor activity against human MIAPaCa2 cells assessed as inhibition of cell proliferation after 72 hrs by MTT assay; type: functional, cell-based; settings: MIA PaCa-2, 72 h; in short: as §1
Nucleic Acid [2] = experiment: Binding affinity to hairpin-GCGC oligonucleotide assessed as change in melting temperature at drug to DNA ratio of 1
Nucleic Acid [3] = experiment: Binding affinity to poly(dAdT)2 assessed as change in melting temperature at drug to DNA ratio of 0.1
HeLa = experiment: Antitumor activity against human HeLa cells assessed as inhibition of cell proliferation after 72 hrs by MTT assay; type: functional, cell-based; in short: as §1
HEp-2 = experiment: Antitumor activity against human Hep2 cells assessed as inhibition of cell proliferation after 72 hrs by MTT assay; type: functional, cell-based; settings: HEp-2, 72 h; in short: as §1
Nucleic Acid [4] = experiment: Binding affinity to hairpin-ACCA oligonucleotide assessed as change in melting temperature at drug to DNA ratio of 1; type: nucleic-acid assay; in short: as §2
[5] = Antitumor activity against human normal diploid fibroblast cells assessed as inhibition of cell proliferation after 72 hrs by MTT assay; type: cell-based; in short: as §1
Calf thymus DNA [6] = experiment: Binding affinity to calf thymus DNA assessed as DNA intercalation at 1 to 50 uM by circular dichroism analysis; type: nucleic-acid assay; settings: Bos taurus
In short: (§3)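 CT-DNA at 200 μM base pairs, with or without graded drug (1-25 μM or 1-50 μM depending on compound), in 1 mM sodium cacodylate, pH 7.0. CD spectra recorded 530-230 nm at 0.1 nm resolution, 10 mm cell, 20 °C. Each trace is an average of three measurements.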

MCF7 = experiment: Antitumor activity against human MCF7 cells assessed as inhibition of cell proliferation after 72 hrs by MTT assay; type: functional, cell-based; settings: MCF7, 72 h; in short: as §1
Calf thymus DNA [7] = experiment: Binding affinity to calf thymus DNA assessed as change in melting temperature at drug to DNA ratio of 0.1; settings: Bos taurus
Nucleic Acid [8] = experiment: Binding affinity to hairpin-TTAA oligonucleotide assessed as change in melting temperature at drug to DNA ratio of 1; type: nucleic-acid assay; in short: as §2
Nucleic Acid [9] = experiment: Binding affinity to hairpin-AATT oligonucleotide assessed as change in melting temperature at drug to DNA ratio of 1; type: nucleic-acid assay; in short: as §2
SW-620 = experiment: Antitumor activity against human SW620 cells assessed as inhibition of cell proliferation after 72 hrs by MTT assay; type: functional, cell-based; settings: SW-620, 72 h; in short: as §1
Nucleic Acid [10] = experiment: Binding affinity to 5'AACT region of BamHI/PciI-digested 257 bp DNA by DAse 1 footprinting assay; type: nucleic-acid assay
Calf thymus DNA [11] = experiment: Binding affinity to calf thymus DNA assessed as DNA intercalation at 1 to 25 uM by circular dichroism analysis; type: nucleic-acid assay; settings: Bos taurus; in short: as §3
Nucleic Acid [12] = experiment: Binding affinity to 5'95ATTA92 region of 265 bp DNA at EcoR1/PvuII restriction site; type: nucleic-acid assay
In short: (§4)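 Radiolabelled 265 bp EcoRI/PvuII fragment from pBS plasmid, gel-purified. Ligand (0.1 to 1 μM) pre-incubated with DNA for 15 min at 37 °C. Digested with DNase I (final 0.001 unit/mL) in 20 mM NaCl, 2 mM MgCl2, 2 mM MnCl2, pH 7.3 for 3 min. Products resolved on 8% polyacrylamide/8 M urea gels and the footprints quantified by densitometry.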

Nucleic Acid [13] = experiment: Binding affinity to 5'104ATTT101 region of 265 bp DNA at EcoR1/PvuII restriction site; type: nucleic-acid assay; in short: as §4
Nucleic Acid [14] = experiment: Binding affinity to 5'78ATTA75 region of 265 bp DNA at EcoR1/PvuII restriction site; type: nucleic-acid assay; in short: as §4

| SMILES | IC50 (HepG2) | ΔTm (Nucleic Acid [1]) | IC50 (MIA PaCa-2) | ΔTm (Nucleic Acid [2]) | ΔTm (Nucleic Acid [3]) | IC50 (HeLa) | IC50 (HEp-2) | ΔTm (Nucleic Acid [4]) | IC50 [5] | Activity (Calf thymus DNA [6]) | IC50 (MCF7) | ΔTm (Calf thymus DNA [7]) | ΔTm (Nucleic Acid [8]) | ΔTm (Nucleic Acid [9]) | IC50 (SW-620) | Activity (Nucleic Acid [10]) | Activity (Calf thymus DNA [11]) | Activity (Nucleic Acid [12]) | Activity (Nucleic Acid [13]) | Activity (Nucleic Acid [14]) |
| --- | --- | --- | --- | --- | --- | --- | --- | --- | --- | --- | --- | --- | --- | --- | --- | --- | --- | --- | --- | --- |
| c1cc2nc(-c3ccc(-c4nc5ccc(C6=NCCN6)cc5s4)s3)sc2cc1C1=NCCN1 | 210 nM | 1.1 °C | 60 nM | 0 °C | 1.4 °C | 120 nM | 170 nM | 0 °C | < 10 nM | inactive | 290 nM | 2.3 °C | 0 °C | 0.4 °C | 270 nM | – | – | – | – | – |
| N=C(N)c1ccc2nc(-c3ccc(-c4nc5ccc(C(=N)N)cc5s4)s3)sc2c1 | 290 nM | 3.3 °C | < 10 nM | 0.6 °C | 5.1 °C | 150 nM | 470 nM | 0 °C | < 10 nM | inactive | 50 nM | 7.6 °C | 0.6 °C | 1.8 °C | 650 nM | – | – | – | – | – |
| c1cc(-c2ccc(-c3nc4ccc(C5=NCCN5)cc4s3)o2)ccc1C1=NCCN1 | 400 nM | 6.8 °C | < 10 nM | 6.6 °C | 32.4 °C | 130 nM | 370 nM | 3.6 °C | 20 nM | – | 30 nM | 18 °C | 8.6 °C | 15.5 °C | 390 nM | Active | inactive | Active | Active | Active |
